# According to ChEMBL document CHEMBL3779860, “A Designed Tryptophan- and Lysine/Arginine-Rich Antimicrobial Peptide with Therapeutic Potential for Clinical Antibiotic-Resistant Candida albicans Vaginitis” (J Med Chem, 2016):
# Tests used:
# Candida albicans [1] = assay: Antimicrobial activity against antibiotic resistant Candida albicans clinical isolate 08032710 compound treated in NaCl solution measured after 36 hrs by disc diffusion method; format: functional; settings: isolate 08032710, 36 h
# Procedure, shortened: (§1)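 Salt-tolerance test: peptide at 2 mg/mL was prepared in sterile ddH2O, in 150 mM NaCl, or in PBS (150 mM NaCl, 2.7 mM KCl, 1.5 mM KH2PO4, 8 mM K2HPO4, pH 7.2). Anti-C. albicans activity was then assessed by inhibition zone on Sabouraud medium with 0.7% agar.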
# Candida albicans [2] = assay: Antimicrobial activity against antibiotic resistant Candida albicans clinical isolate 08032815 compound treated in NaCl solution measured after 36 hrs by disc diffusion method; format: functional; settings: isolate 08032815, 36 h; procedure, shortened: as §1
# Candida albicans [3] = assay: Antimicrobial activity against antibiotic resistant Candida albicans clinical isolate 08030809 after 16 hrs by broth dilution method; format: functional; settings: isolate 08030809, 16 h
# Procedure, shortened: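 Broth microdilution in Sabouraud liquid medium. Samples are stocks in 0.9% NaCl, 10 µL added to 90 µL broth plus 100 µL of 2 × 10^5 CFU/mL yeast suspension. Incubated 16 h at 28°C, growth read by A600. MIC is the lowest concentration completely inhibiting growth; mean of three independent experiments.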
# [4] = Induction of hemolysis in human RBC at 320 ug/mL after 30 mins; format: cell-based, Erythrocyte; settings: red blood cells, read-out: Activity
# Procedure, shortened: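 Serial dilutions were incubated with human erythrocytes for 30 min at 37°C. Supernatant absorbance was read at 540 nm after centrifugation. Hemolysis is expressed as % of the 1% Triton X-100 lysis value, pooled from three independent experiments. The highest concentration tested was 320 µg/mL.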
# Candida albicans [5] = assay: Antimicrobial activity against antibiotic resistant Candida albicans clinical isolate 08030809 assessed as clone count at MIC after 1 hr by colony counting assay (reference value: 228 +/- 23 CFU); format: functional
# Staphylococcus aureus = assay: Antimicrobial activity against Staphylococcus aureus ATCC 2592 assessed as inhibition of […] growth after 16 hrs by broth dilution method; format: functional; settings: ATCC 2592, 16 h
# Procedure, shortened: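 Broth dilution in LB broth; 100 µL of 2 × 10^5 CFU/mL bacterial suspension plus 10 µL sample (stock series in 0.9% NaCl) in 90 µL broth, 37°C for 16 h. Growth read as A600; MIC is the lowest concentration completely inhibiting growth. Mean of three independent experiments run in duplicate.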
# Candida albicans [6] = assay: Antimicrobial activity against antibiotic resistant Candida albicans clinical isolate 08030809 assessed as clone count at MIC after 12 hrs by colony counting assay (reference value: 54153 +/- 8769 CFU); format: functional
# Mus musculus [7] = assay: Antiinflammatory activity in antibiotic resistant Candida albicans clinical isolate 08030809 induced mouse vaginitis model assessed as reduction in IL-10 secretion in vaginal tissue administered as intravaginal instillation measured on day 10 by ELISA; format: functional, organism-based; settings: Vagina
# Procedure, shortened: (§2)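 Same estradiol-primed mouse model, infected intravaginally with C. albicans 08030809 and treated by intravaginal instillation (20 µL/mouse). Vaginal canals excised on day 10 of treatment and homogenised in 0.9% NaCl. Supernatant taken after 2,000 g for 15 min. TNF-α, IL-6, IL-1β and IL-10 measured by ELISA. Mean ± SE of three independent experiments; unpaired t-test versus vehicle.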
# Candida albicans [8] = assay: Antimicrobial activity against antibiotic resistant Candida albicans clinical isolate 08030809 assessed as clone count at 5 times MIC after 30 mins by colony counting assay (reference value: 156 +/- 16 CFU); format: functional
# Candida albicans [9] = assay: Antimicrobial activity against antibiotic resistant Candida albicans clinical isolate 08030809 assessed as clone count at 10 times MIC after 1 min by colony counting assay (reference value: 62 +/- 7 CFU); format: functional
# Mus musculus [10] = assay: Antiinflammatory activity in antibiotic resistant Candida albicans clinical isolate 08030809 induced mouse vaginitis model assessed as reduction in IL-6 secretion in vaginal tissue at 50 ug administered as intravaginal instillation measured on day 10 by ELISA; format: functional, Vagina; procedure, shortened: as §2
# Candida albicans [11] = assay: Antimicrobial activity against antibiotic resistant Candida albicans clinical isolate 08030809 in mouse vaginitis model assessed as colony count in lavage liquid of vagina at 20 ug administered as intravaginal instillation measured on day 16; format: functional
# Candida albicans [12] = assay: Antimicrobial activity against antibiotic resistant Candida albicans clinical isolate 08030809 in mouse vaginitis model assessed as decrease in colony count in lavage liquid of vagina at 50 ug measured on day 1; format: functional
substance,measurement,setting,value
H-VKRWKKWRWKWKKWV-NH2,MIC,Candida albicans [1],2.79 mg/L
same,MIC,Candida albicans [2],2.79 mg/L
same,MIC,Candida albicans [3],1.4 mg/L
same,"hemolysis at 0.5 h, 320 ug/mL",[4],3.1%
same,Activity,Candida albicans [5],0 CFU
same,MIC,Staphylococcus aureus,1.17 mg/L
same,Activity,Candida albicans [6],0 CFU
same,Activity,Mus musculus [7],Dose-dependent effect
same,Activity,Candida albicans [8],0 CFU
same,Activity,Candida albicans [9],6 CFU
same,inhibition (INH),Mus musculus [10],57%
same,Activity,Candida albicans [11],5.4 ×10³ CFU/ml
same,inhibition (INH),Candida albicans [12],28%
